# MT1-MMP act inh: blockers of MT1-MMP proenzyme processing, primary screen, HT1080 RFP-PRO-GFP cells, GFP/RFP fluorescence; Matrix metalloproteinase-14 (Homo sapiens), P50281; GFP/RFP ratio fluorescence, overnight; percent of plate control window, DMSO zero; GFP/RFP ratio change, % at 20 µM; hit rate 0.061% among 360,000; AID 651647, 2012;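 active means GFP/RFP ratio change of at least 30% with cell ATP level not reduced by more than half and red fluorescence within 50% of control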
#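 Assay system: RFP-PRO-GFP reporter HT1080 cells; read-out basis: GFP/RFP fluorescence ratio; benchmarks: DMSO wells and RFP-L50D-GFP cells; doses: 20 µM single dose, 1% DMSO; schedule: overnight cell settling, then overnight compound exposure, 37 °C, 5% CO2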
# SKN-1 block: suppressors of acrylamide-induced Pgst-4::GFP reporter in worms, primary screen, SKN-1 inhibitor project, whole organism, uHTS, GFP/RFP fluorescence ratio, strain VP596 | C. elegans VP596 Pgst-4::GFP/RFP ratio, 24 h | inhibition, % at 21.8 µM | hit rate 0.49% among 360,000;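 active means interference check ratio from 0.5 to 1.5 plus GFP to RFP signal ratio inhibition reaching or exceeding a fixed threshold, cut at about 30% in these data, passing the limit was not always enough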
# NR2E3 ag-1: inhibitors of NR2E3-RetCOR corepressor binding, primary screen, NR2E3 agonist project, biochemical, TR-FRET, GST-NR2E3, biotin-RetCOR; Photoreceptor-specific nuclear receptor (Homo sapiens), Q9Y5X4; 1536-well; inhibition of corepressor binding, % at 4.78 µM; hit rate 0.12% among 320,000; AID 2300, 2010;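 active means percent inhibition above the cutoff of mean plus 3 SD of all tested compounds, set per screening campaign, cut at about 20% in these data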
#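 Format: 1536-well format; test system: GST-NR2E3 and biotin-RetCOR proteins; read-out basis: percent inhibition of TR-FRET ratio; timing: 5 h incubation at 4 °C; detection: time-resolved FRET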
# NR2E3 ag-2: NR2E3 agonists in two-hybrid cells, primary screen, cell-based, luminescence, CHO-S, Gal4-NCOR/VP16-NR2E3. inhibition of corepressor binding, % at 3.98 µM. hit rate 0.35% among 360,000. AID 602229, 2012. luciferase. Photoreceptor-specific nuclear receptor (Homo sapiens), Q9Y5X4;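 active means inhibition above the mean of all tested compounds plus 3 SD, cut at about 70% in these data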;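 further: higher means lower luciferase signal from less NR2E3 corepressor binding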
# Rev-erbA mod: modulators of Rev-erb alpha DNA binding, primary screen, biochemical, FITC-DNA, fluorescence polarization, uHTS. Nuclear receptor subfamily 1 group D member 1 (Homo sapiens), P20393. Rev-erbα–FITC-DNA binding, 90 min. activity, % at 10 µM. hit rate 0.79% among 370,000. AID 1259318, 2017;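 active means activity above about 14%, limit read from the data; passing the limit was not always enough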
# Target sequence (P20393 whole entry, looked up): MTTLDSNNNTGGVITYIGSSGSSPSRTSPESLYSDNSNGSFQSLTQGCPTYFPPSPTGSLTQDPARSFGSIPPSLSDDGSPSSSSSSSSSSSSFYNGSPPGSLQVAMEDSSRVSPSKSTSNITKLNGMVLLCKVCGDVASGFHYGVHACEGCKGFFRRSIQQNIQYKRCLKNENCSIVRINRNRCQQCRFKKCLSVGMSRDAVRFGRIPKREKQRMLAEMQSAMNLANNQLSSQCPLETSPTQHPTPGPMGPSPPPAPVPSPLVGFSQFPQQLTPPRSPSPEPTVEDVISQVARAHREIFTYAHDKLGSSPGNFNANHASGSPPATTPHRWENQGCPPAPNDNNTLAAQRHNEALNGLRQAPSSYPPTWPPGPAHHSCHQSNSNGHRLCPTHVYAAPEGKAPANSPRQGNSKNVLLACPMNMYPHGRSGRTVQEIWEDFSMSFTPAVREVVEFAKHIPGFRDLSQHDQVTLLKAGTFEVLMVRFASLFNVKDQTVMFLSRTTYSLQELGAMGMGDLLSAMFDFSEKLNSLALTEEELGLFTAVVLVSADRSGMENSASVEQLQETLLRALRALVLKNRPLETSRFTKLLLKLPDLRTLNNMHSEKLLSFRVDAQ
# PG9 Ab binder: binders of HIV-1 gp120 antibody PG9, primary screen, biochemical, TR-FRET; HIV-1 gp120 / PG9 antibody interaction; TR-FRET gp120-PG9 antibody binding; inhibition, % at 6.7 µM; hit rate 0.43% among 360,000; in the data active means inhibition above about 8.5%
# NR1D1 mod conf: modulators of Rev-erb alpha DNA binding, confirmation, biochemical, FITC-DNA, fluorescence polarization, single point | shares compounds with Rev-erbA mod | 90 min | activation, % at 25 µM | hit rate 61% among 3,000 | AID 1259319, 2017;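 active means activation at or above a set limit, or at least 3 SD above the negative control mean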
# RORg DNA counter: modulation of RORgamma DNA binding, dose response, counter-screen for Rev-erb alpha modulator project, biochemical, fluorescence polarization, FITC-DNA | shares compounds with Rev-erbA mod | purified RORgamma protein-FITC-DNA binding | IC50, µM | hit rate 8% among 910 | AID 1259320, 2017;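 active means Compounds whose fitted half-maximal concentration for disrupting protein-DNA binding is below 10 micromolar; the record names Rev-erb in its text, so the target is in doubt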
# Numbers stand for hits; i = inactive; nt = no result shown. The list is not random: actives were taken first. Their share in the collection is about 1.9%.
SMILES,MT1-MMP act inh,SKN-1 block,NR2E3 ag-1,NR2E3 ag-2,Rev-erbA mod,PG9 Ab binder,NR1D1 mod conf,others
CCOC(=O)c1c(C2CC2)csc1NC(=O)COC(=O)c1cnc(Cl)c(Cl)c1,i,i,i,i,81,i,80,RORg DNA counter=i
O=C(C1=C(O)C(=O)N(Cc2ccco2)C1c1cccs1)c1cccs1 (stereo unspecified),i,i,i,i,i,i,nt,
CCOc1ccc(NC(=O)c2cc3c(=O)n(C)c4ccccc4c3n2C)cc1,i,i,i,i,41,i,21,
COc1ccc(C2=NN(C(=O)CSc3nnc(C)n3C)C(c3ccco3)C2)cc1 (stereo unspecified),i,i,i,i,i,i,nt,
C[C@H]1C2CC(OC(=O)NCc3ccc(Cl)cc3)C(C2)[C@H]2CCCCN21 (stereo partly specified),nt,nt,nt,nt,i,nt,nt,
O=C(Cc1cn(Cc2ccccc2)c2ccccc12)Nc1ccc(Oc2cccnc2)cc1,nt,nt,nt,nt,i,i,nt,
CCCCCc1nc2c(c(=O)c3ccccc3n2C)c(=O)n1Cc1ccc(OC)cc1,i,i,i,i,67.0,i,34.1,RORg DNA counter=i
Nc1[nH]c(C(=O)c2ccccc2)c(-c2cccc(C(F)(F)F)c2)c1C(=O)c1c[nH]c2ccccc12,nt,nt,nt,nt,i,i,nt,
COc1cccc(C=NNC(=O)CSc2nc3ccccc3[nH]2)c1O,nt,nt,nt,nt,i,nt,nt,
COC(=O)Cc1ccccc1NS(=O)(=O)c1ccc(C)cc1,i,i,nt,nt,i,i,nt,
COc1cc(N)c(C(=O)c2nccc3cc(OC)c(OC)cc23)cc1OC,i,i,i,i,i,i,nt,
COc1cc(C(=O)Nc2ccc(Oc3ncnc4sc(-c5ccccc5)cc34)cc2)cc(OC)c1OC,i,i,i,i,30,i,i,
C=CCN1C=CC(=CC=C(C#N)C#N)C=C1,i,i,i,i,32,i,22,
Fc1ccc2nc(-c3ccccc3)ccc2c1,i,i,nt,i,i,i,nt,
CN(C)c1ccc(/C=C/c2nc3ccccc3c(=O)n2-c2ccc(C(=O)O)cc2)cc1,i,i,i,i,23,i,24,
O=C(Nc1ccc(F)cc1F)C1CCN(c2ncnc3c2sc2cccc(F)c23)CC1,i,i,i,i,33,i,27,
COc1ccc(NC(=S)Nc2cc(C)cc(C)n2)cc1OC,i,i,i,i,22,i,i,
COc1ccc(C2=NN(C(=O)COc3ncnc4ccccc34)C(c3ccco3)C2)cc1 (stereo unspecified),i,i,i,i,30.9,i,i,
COc1ccc(-c2nc3c(c(=O)[nH]c(=O)n3Cc3ccccc3)n2C)cc1,i,i,i,i,43.4,i,i,
O=C(Cn1c(-c2cncs2)nc2ccccc21)N1CCCCC1,nt,nt,nt,nt,i,nt,nt,
COc1nc(-c2ccc(C)cc2)ccc1-c1noc(-c2cccnc2)n1,i,i,i,i,21.9,i,i,
Cc1ccc(-c2cc(C(F)F)nc3sc4c(=O)[nH]cnc4c23)cc1,i,i,i,i,107.4,i,113.2,RORg DNA counter=i
COc1ccc(C(=O)NCC(=O)Nc2ccc(F)cc2)cc1OC,i,i,i,i,i,i,nt,
COc1ccc(-c2c(C#Cc3ccsc3)c3cc(-c4ccc5c(c4)OCO5)ccc3n2C)cc1,i,i,i,i,20.8,i,30.1,
O=C(CNS(=O)(=O)c1cccc(Cl)c1)Nc1ccc(-c2nc3ccccc3s2)cc1,i,i,i,i,i,i,nt,
Cc1c(Cc2ccc3c(c2)OCO3)sc(NC(=O)c2ccc3ccccc3c2)c1C(N)=O,i,i,i,i,22.7,i,i,
COc1ccc(-c2ccc(-c3noc(-c4cccc(OC)c4)n3)c(OC)n2)cc1,i,i,i,i,51.7,i,i,
